Experiments:
Brain [1] = assay: Drug uptake in rat brain at 6 ug/ml, iv after 1 hr by LC/MS analysis; type: ADME, organism-based; conditions: in vivo
Method in brief: (§1)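 Male Sprague-Dawley rats (230–280 g), non-anesthetised. Ligand in 25% β-cyclodextrin diluted to 6 μg/mL and given iv via tail vein at 0.5 mL/kg (3 μg/kg), n = 3–4 per group. Rats killed at 10, 20, 40 or 60 min. Hypothalamus and striatum extracted in acetonitrile/0.1% formic acid and quantified by LC-MS/MS against spiked brain standards. Result expressed as %SUV.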

Brain [2] = assay: Drug uptake in rat brain at 6 ug/ml, iv up to 1 hr by LC/MS analysis; type: ADME, organism-based; conditions: in vivo; method in brief: as §1
Brain [3] = assay: Drug uptake in rat brain at 6 ug/ml, iv at 10 mins by LC/MS analysis; type: ADME, organism-based; conditions: in vivo; method in brief: as §1
[4] = Lipophilicity, log D of the compound by shake flask method; type: physicochemical; conditions: octanol/water
Method in brief: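 Shake-flask log D at pH 7.4 on the nonradioactive compound. Each enantiomer was measured.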

[5] = Drug uptake in SB612111-pretreated monkey caudate at 4.92 to 6.6 mCi, iv administered at 10 mins post SB612111-treatment measured within 10 mins by PET imaging analysis; type: ADME, organism-based, Macaca mulatta, Caudate nucleus; conditions: rhesus monkey, in vivo
[6] = Drug uptake in monkey amygdala at 4.92 to 6.6 mCi, iv administered as bolus dose measured up to 20 mins by PET imaging analysis; type: ADME, organism-based, Macaca mulatta; conditions: rhesus monkey, in vivo
[7] = Drug uptake in SB612111-pretreated monkey hypothalamus at 4.92 to 6.6 mCi, iv administered at 10 mins post SB612111-treatment measured within 10 mins by PET imaging analysis; type: ADME, organism-based, Macaca mulatta; conditions: rhesus monkey, in vivo
[8] = Drug uptake in SB612111-pretreated monkey cerebellum at 4.92 to 6.6 mCi, iv administered at 10 mins post SB612111-treatment measured from 10 to 120 mins by PET imaging analysis; type: ADME, organism-based, Macaca mulatta; conditions: rhesus monkey, in vivo
[9] = Drug uptake in SB612111-pretreated monkey caudate at 4.92 to 6.6 mCi, iv administered at 10 mins post SB612111-treatment measured from 10 to 120 mins by PET imaging analysis; type: ADME, organism-based, Macaca mulatta, Caudate nucleus; conditions: rhesus monkey, in vivo
[10] = Drug uptake in monkey caudate at 4.92 to 6.6 mCi, iv administered as bolus dose measured at 120 mins by PET imaging analysis; type: ADME, organism-based, Macaca mulatta, Caudate nucleus; conditions: rhesus monkey, in vivo, 2 h
[11] = Drug uptake in SB612111-pretreated monkey lateral temporal cortex at 4.92 to 6.6 mCi, iv administered at 10 mins post SB612111-treatment measured within 10 mins by PET imaging analysis; type: ADME, organism-based, Macaca mulatta; conditions: rhesus monkey, in vivo
[12] = Drug uptake in SB612111-pretreated monkey amygdala at 4.92 to 6.6 mCi, iv administered at 10 mins post SB612111-treatment measured within 10 mins by PET imaging analysis; type: ADME, organism-based, Macaca mulatta; conditions: rhesus monkey, in vivo
[13] = Drug uptake in monkey lateral temporal cortex at 4.92 to 6.6 mCi, iv administered as bolus dose measured at 120 mins by PET imaging analysis; type: ADME, organism-based, Macaca mulatta; conditions: rhesus monkey, in vivo, 2 h
[14] = Drug uptake in SB612111-pretreated monkey lateral temporal cortex at 4.92 to 6.6 mCi, iv administered at 10 mins post SB612111-treatment measured from 10 to 120 mins by PET imaging analysis; type: ADME, organism-based, Macaca mulatta; conditions: rhesus monkey, in vivo
[15] = Drug uptake in monkey caudate at 4.92 to 6.6 mCi, iv administered as bolus dose measured up to 20 mins by PET imaging analysis; type: ADME, organism-based, Macaca mulatta, Caudate nucleus; conditions: rhesus monkey, in vivo
[16] = Drug uptake in SB612111-pretreated monkey amygdala at 4.92 to 6.6 mCi, iv administered at 10 mins post SB612111-treatment measured from 10 to 120 mins by PET imaging analysis; type: ADME, organism-based, Macaca mulatta; conditions: rhesus monkey, in vivo
[17] = Drug uptake in monkey amygdala at 4.92 to 6.6 mCi, iv administered as bolus dose measured at 120 mins by PET imaging analysis; type: ADME, organism-based, Macaca mulatta; conditions: rhesus monkey, in vivo, 2 h
[18] = Drug uptake in SB612111-pretreated monkey hypothalamus at 4.92 to 6.6 mCi, iv administered at 10 mins post SB612111-treatment measured from 10 to 120 mins by PET imaging analysis; type: ADME, organism-based, Macaca mulatta; conditions: rhesus monkey, in vivo
[19] = Drug uptake in monkey hypothalamus at 4.92 to 6.6 mCi, iv administered as bolus dose measured at 120 mins by PET imaging analysis; type: ADME, organism-based, Macaca mulatta; conditions: rhesus monkey, in vivo, 2 h
[20] = Drug uptake in monkey hypothalamus at 4.92 to 6.6 mCi, iv administered as bolus dose measured up to 20 mins by PET imaging analysis; type: ADME, organism-based, Macaca mulatta; conditions: rhesus monkey, in vivo
[21] = Drug uptake in monkey lateral temporal cortex at 4.92 to 6.6 mCi, iv administered as bolus dose measured up to 20 mins by PET imaging analysis; type: ADME, organism-based, Macaca mulatta; conditions: rhesus monkey, in vivo
[22] = Drug uptake in monkey cerebellum at 4.92 to 6.6 mCi, iv administered as bolus dose measured at 120 mins by PET imaging analysis; type: ADME, organism-based, Macaca mulatta; conditions: rhesus monkey, in vivo, 2 h
[23] = Drug uptake in SB612111-pretreated monkey cerebellum at 4.92 to 6.6 mCi, iv administered at 10 mins post SB612111-treatment measured within 10 mins by PET imaging analysis; type: ADME, organism-based, Macaca mulatta; conditions: rhesus monkey, in vivo
[24] = Drug uptake in monkey cerebellum at 4.92 to 6.6 mCi, iv administered as bolus dose measured up to 20 mins by PET imaging analysis; type: ADME, organism-based, Macaca mulatta; conditions: rhesus monkey, in vivo
[25] = Drug uptake in monkey cerebellum at 4.92 to 6.6 mCi, iv administered as bolus dose measured at 90 mins by PET imaging analysis; type: ADME, organism-based, Macaca mulatta; conditions: rhesus monkey, in vivo
[26] = Drug uptake in SB612111-pretreated monkey amygdala at 4.92 to 6.6 mCi, iv administered at 10 mins post SB612111-treatment measured from 10 to 90 mins by PET imaging analysis; type: ADME, organism-based, Macaca mulatta; conditions: rhesus monkey, in vivo
[27] = Drug uptake in SB612111-pretreated monkey caudate at 4.92 to 6.6 mCi, iv administered at 10 mins post SB612111-treatment measured from 10 to 90 mins by PET imaging analysis; type: ADME, organism-based, Macaca mulatta, Caudate nucleus; conditions: rhesus monkey, in vivo
[28] = Drug uptake in monkey hypothalamus at 4.92 to 6.6 mCi, iv administered as bolus dose measured at 90 mins by PET imaging analysis; type: ADME, organism-based, Macaca mulatta; conditions: rhesus monkey, in vivo
[29] = Drug uptake in SB612111-pretreated monkey cerebellum at 4.92 to 6.6 mCi, iv administered at 10 mins post SB612111-treatment measured from 10 to 90 mins by PET imaging analysis; type: ADME, organism-based, Macaca mulatta; conditions: rhesus monkey, in vivo
[30] = Drug uptake in SB612111-pretreated monkey hypothalamus at 4.92 to 6.6 mCi, iv administered at 10 mins post SB612111-treatment measured from 10 to 90 mins by PET imaging analysis; type: ADME, organism-based, Macaca mulatta; conditions: rhesus monkey, in vivo
[31] = Drug uptake in monkey amygdala at 4.92 to 6.6 mCi, iv administered as bolus dose measured at 90 mins by PET imaging analysis; type: ADME, organism-based, Macaca mulatta; conditions: rhesus monkey, in vivo
[32] = Drug uptake in monkey caudate at 4.92 to 6.6 mCi, iv administered as bolus dose measured at 90 mins by PET imaging analysis; type: ADME, organism-based, Macaca mulatta, Caudate nucleus; conditions: rhesus monkey, in vivo
[33] = Drug uptake in monkey lateral temporal cortex at 4.92 to 6.6 mCi, iv administered as bolus dose measured at 90 mins by PET imaging analysis; type: ADME, organism-based, Macaca mulatta; conditions: rhesus monkey, in vivo
[34] = Drug uptake in SB612111-pretreated monkey lateral temporal cortex at 4.92 to 6.6 mCi, iv administered at 10 mins post SB612111-treatment measured from 10 to 90 mins by PET imaging analysis; type: ADME, organism-based, Macaca mulatta; conditions: rhesus monkey, in vivo
Nociceptin receptor = Nociceptin receptor (Homo sapiens, UniProt P41146); assay: Displacement of [3H]nociceptin from human recombinant NOP receptor expressed in CHO cells after 60 mins by microbeta scintillation counting; type: cell-based
Nociceptin receptor, sequence (P41146 whole entry): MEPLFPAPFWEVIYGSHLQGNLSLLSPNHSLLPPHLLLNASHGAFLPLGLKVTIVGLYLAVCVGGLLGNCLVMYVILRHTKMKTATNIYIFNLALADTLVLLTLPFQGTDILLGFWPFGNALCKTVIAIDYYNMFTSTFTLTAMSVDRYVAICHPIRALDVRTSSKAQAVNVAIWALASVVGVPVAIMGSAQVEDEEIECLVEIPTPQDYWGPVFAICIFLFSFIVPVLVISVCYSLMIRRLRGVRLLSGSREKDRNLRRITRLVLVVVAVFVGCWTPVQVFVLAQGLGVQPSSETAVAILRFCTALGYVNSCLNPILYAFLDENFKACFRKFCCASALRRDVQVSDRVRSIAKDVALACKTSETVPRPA

[35] = Lipophilicity, log D of the compound by radiometric method; type: physicochemical; conditions: octanol/water
Method in brief: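 log D at pH 7.4 measured radiometrically on the carbon-11-labelled form of the ligand. Six determinations, reported as mean ± SD.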

CC(C)N(C)C(=O)[C@@H](Cc1ccccc1F)CN1CCC2(CC1)OCCc1cc(F)sc12
Drug uptake (Brain [1]): Not Active
Drug uptake (Brain [2]): Active
SUV (Brain [3]): 453%

CC(C)N(C)C(=O)[C@H](Cc1ccccc1F)CN1CCC2(CC1)OCCc1cc(F)sc12
logD [4]: 4.47

CNC(=O)[C@@H](Cc1ccccc1Cl)CN1CCC2(CC1)OCCc1cc(F)sc12
Drug uptake (Brain [1]): Not Active
Drug uptake (Brain [2]): Active
SUV (Brain [3]): 280%

CNC(=O)[C@H](Cc1ccccc1Cl)CN1CCC2(CC1)OCCc1cc(F)sc12
logD [4]: 3.9

CC(C)N([11CH3])C(=O)[C@@H](Cc1ccccc1F)CN1CCC2(CC1)OCCc1cc(F)sc12
Drug uptake [5]: Active
Drug uptake [6]: Active
Drug uptake [7]: Active
Drug uptake [8]: Not Active
Drug uptake [9]: Not Active
Drug uptake [10]: Not Active
Drug uptake [11]: Active
Drug uptake [12]: Active
Drug uptake [13]: Not Active
Drug uptake [14]: Not Active
Drug uptake [15]: Active
Drug uptake [16]: Not Active
Drug uptake [17]: Not Active
Drug uptake [18]: Not Active
Drug uptake [19]: Not Active
Drug uptake [20]: Active
Drug uptake [21]: Active
Drug uptake [22]: Not Active
Drug uptake [23]: Active
Drug uptake [24]: Active

[11CH3]NC(=O)[C@@H](Cc1ccccc1Cl)CN1CCC2(CC1)OCCc1cc(F)sc12
Drug uptake [5]: Active
Drug uptake [25]: Not Active
Drug uptake [6]: Active
Drug uptake [26]: Not Active
Drug uptake [27]: Not Active
Drug uptake [7]: Active
Drug uptake [28]: Not Active
Drug uptake [11]: Active
Drug uptake [12]: Active
Drug uptake [29]: Not Active
Drug uptake [30]: Not Active
Drug uptake [15]: Active
Drug uptake [31]: Not Active
Drug uptake [32]: Not Active
Drug uptake [20]: Active
Drug uptake [21]: Active
Drug uptake [33]: Not Active
Drug uptake [23]: Active
Drug uptake [24]: Active
Drug uptake [34]: Not Active

NC(=O)[C@@H](Cc1ccccc1Cl)CN1CCC2(CC1)OCCc1cc(F)sc12
Ki (Nociceptin receptor): 0.101 nM

NC(=O)[C@H](Cc1ccccc1Cl)CN1CCC2(CC1)OCCc1cc(F)sc12
Ki (Nociceptin receptor): 17.1 nM

CNC(=O)[C@@H](Cc1ccccc1F)CN1CCC2(CC1)OCCc1cc(F)sc12 [NOP-1A]
Drug uptake (Brain [1]): Not Active
Drug uptake (Brain [2]): Active
logD [35]: 3.41
SUV (Brain [3]): 280%

From ChEMBL document CHEMBL2202974 (J Med Chem, 2011)
